Tests used:
[1] = melting temperature; fluorescence melt of hairpins on a sequencing array, two-state fit, raised by 9.35 °C to match UV melts; conditions: sodium 0.088 M
How it was run: (§1)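 Melting temperature and folding enthalpy were obtained by bootstrapped two-state fitting. Fits used Cy3 fluorescence of library hairpins with annealed Cy3 and quencher oligos on a sequenced MiSeq flow cell, imaged in 50 mM Na-HEPES pH 8.0, 25 mM NaCl in 2.5 °C steps up to 60 °C and normalised to pre-quench Cy3 and control constructs. Four replicates were combined by inverse-variance weighting, and fitted temperatures were raised by 9.35 °C to match UV melts.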

[2] = folding enthalpy; higher = less favourable; fluorescence melt of hairpins on a sequencing array, two-state fit; conditions: sodium 0.088 M
How it was run: as §1

Row | Sequence | Tm [1] [°C] | folding enthalpy [2] [kcal/mol]
1 | GTTGTAGGAAACTATAAC (((.(((....))).))) | 34 | -24.6
2 | GTTGTCACGAAAGTGAAC (((..(((....)))))) | 48.1 | -23.7
3 | GTTGTCGAAAGACACAAC ((((((....)))..))) | 32.6 | -11
4 | GTTGTCGAAAGACAGAAC ((((((....)))..))) | 35.6 | -12.9
5 | GTTGTCGAAAGACGTAAC ((((((....)))..))) | 31.9 | -11.3
6 | GTTGTCGAAAGACTAAC ((((((....))).))) | 38 | -16.9
7 | GTTGTCGGAAACGACAAC (((((((....))))))) | 67 | -34.6
8 | GTTGTCGGAAACGATAGC (.(.(((....))).).) | 32.4 | -17.1
9 | GTTGTGCGAAAGCATAAC (((.(((....))).))) | 54 | -30.5
10 | GTTGTGGAAACACAAC ((((((....)))))) | 58.3 | -38.3
11 | GTTGTGGGAAACCATGAC ((..(((....)))..)) | 34.7 | -30.4
12 | GTTGTTGGAAACAACAAC (((((((....))))))) | 58.6 | -41.5
13 | GTTGTTGGAAACAATAAC (((.(((....))).))) | 39.6 | -20.3
14 | GTTTAACGAAAGTTCAAC (((.(((....))).))) | 36 | -20.9
15 | GTTTAACGAAAGTTGAAC (((.(((....))).))) | 44.7 | -29.9
16 | GTTTAAGGAAACTTAGAC ((.((((....)))).)) | 32.6 | -14.3
17 | GTTTACACGAAAGTGAAC (((..(((....)))))) | 25.7 | -11.9
18 | GTTTACGAAAGTAAAC ((((((....)))))) | 57.3 | -28.3
19 | GTTTACGAAAGTACAAAC ((((((....)))..))) | 26.2 | -10.6
20 | GTTTAGGGAAACCCAAAC ((((.((....)).)))) | 33.2 | -24.7
21 | GTTTAGGGAAACCTAAGC (.(((((....))))).) | 33.8 | -21.8
22 | GTTTAGGGAAACCTAGAC ((.((((....)))).)) | 33 | -27.4

Row | Sequence | Tm [1] [°C] | folding enthalpy [2] [kcal/mol]
23 | GTTTAGGGAAACTTAAGC (.(((.(....).))).) | 33.6 | -15.4
24 | GTTTAGGGAAACTTAGAC ((.((.(....).)).)) | 32.8 | -13.6
25 | GTTTATCGAAAGATAAC (((.(((....)))))) | 35.5 | -18.6
26 | GTTTATCGAAAGATGAAC (((.(((....))).))) | 43.6 | -31.2
27 | GTTTATCGAAAGATTAAC (((.(((....))).))) | 33.5 | -28.9
28 | GTTTATGAAAATAAAC ((((((....)))))) | 42.4 | -33
29 | GTTTATGGAAACATAAAC (((((((....))))))) | 50 | -38.1
30 | GTTTCACGAAAGTGGAAC (((.(((....))).))) | 52.2 | -30.5
31 | GTTTCAGGAAACTAAAAC ((((.((....)).)))) | 29.2 | -8.21
32 | GTTTCAGGAAACTGGAAC (((.(((....))).))) | 43.3 | -26.4
33 | GTTTCCCGAAAGGGAAC (((.(((....)))))) | 50.6 | -14.1
34 | GTTTCCCGAAAGGGCAAC (((.(((....))).))) | 42 | -21.7
35 | GTTTCCCGAAAGGGTAAC (((.(((....))).))) | 47.9 | -22.5
36 | GTTTCCGAAAGGAACAAC ((((((....)))..))) | 31.2 | -13.7
37 | GTTTCCGGAAACGAAAAC ((((.((....)).)))) | 38.8 | -16.8
38 | GTTTCGCGAAAGCGCAAC (((.(((....))).))) | 44.7 | -22.8
39 | GTTTCGGGAAACCGAAGC (.(((((....))))).) | 47.3 | -23.4
40 | GTTTCTCCGAAAGGAAAC (((..(((....)))))) | 33 | -14.8
41 | GTTTCTCGAAAGAGTAAC (((.(((....))).))) | 38 | -26.7
42 | GTTTGACGAAAGTCAAC (((.(((....)))))) | 46 | -14
43 | GTTTGAGGAAACTTAAAC ((((.((....)).)))) | 36.9 | -18.4
44 | GTTTGCCGAAAGGCTAAC (((.(((....))).))) | 51.7 | -20.1

Row | Sequence | Tm [1] [°C] | folding enthalpy [2] [kcal/mol]
45 | GTTTGCGAAAGCAAAAAC ((((((....)))..))) | 40.3 | -10.9
46 | GTTTGCGAAAGCACAAC ((((((....))).))) | 41.1 | -17.1
47 | GTTTGCGAAAGCACGAAC ((((((....)))..))) | 27.1 | -9.85
48 | GTTTGCGAAAGCAGAAAC ((((((....)))..))) | 34.2 | -11.2
49 | GTTTGCGAAAGCAGGAAC ((((((....)))..))) | 30.7 | -10.3
50 | GTTTGCGCGAAAGCGAAC (((..(((....)))))) | 36.5 | -12
51 | GTTTGCGGAAACACAAAC (((((.(....).))))) | 42.1 | -34.2
52 | GTTTGCGGAAACGCAAGC (.(((((....))))).) | 54.6 | -23.4
53 | GTTTGCGGAAACGCAGAC ((.((((....)))).)) | 51.8 | -24.6
54 | GTTTGGGGAAACCTAAAC ((((.((....)).)))) | 40 | -35.5
55 | GTTTGGGGAAACTCAGAC ((.((.(....).)).)) | 27 | -9.8
56 | GTTTTCGAAAGAAAAAAC ((((((....)))..))) | 29.8 | -11.1
57 | GTTTTCGAAAGAAAAAC ((((((....))).))) | 39.2 | -15.8
58 | GTTTTGAAAAAAAC (((((....))))) | 37.6 | -12
59 | GTTTTGGGAAACTAAAGC (.(((.(....).))).) | 27.3 | -16.3
60 | GTTTTTCGAAAGAAAAC (((.(((....)))))) | 35.8 | -21.4
61 | GTTTTTGGAAACAAAAAC (((((((....))))))) | 51.5 | -41.9
62 | GTTTTTGGAAACAAAGAC ((.((((....)))).)) | 34 | -24.5
63 | TAACGGAAACGTTA (((((....))))) | 41.3 | -18.4
64 | TACAGGAAACTGTA (((((....))))) | 37.7 | -14.5
65 | TACCAGAAATGGTA (((((....))))) | 37.5 | -13.3
66 | TACCGGAAACGGTA (((((....))))) | 50.2 | -16

Row | Sequence | Tm [1] [°C] | folding enthalpy [2] [kcal/mol]
67 | TACGTGAAAACGTA (((((....))))) | 43.5 | -16.8
68 | TAGTGGAAACACTA (((((....))))) | 40.9 | -14.9
69 | TATCCGAAAGGATA (((((....))))) | 56.5 | -16.6
70 | TCTACGAAAGTAGA (((((....))))) | 47.8 | -16.4
71 | TCTGTGAAAACAGA (((((....))))) | 42.4 | -17.6
72 | TGAACGAAAGTTCA (((((....))))) | 53.3 | -20.6
73 | TGAAGGAAACTTCA (((((....))))) | 31.8 | -13.9
74 | TGAATGAAAATTCA (((((....))))) | 30.4 | -9.75
75 | TGACGGAAACGTCA (((((....))))) | 52.5 | -23.7
76 | TGAGAGAAATCTCA (((((....))))) | 28.2 | -9.57
77 | TGAGGGAAACCTCA (((((....))))) | 42.2 | -20.9
78 | TGATGGAAACATCA (((((....))))) | 41.3 | -22
79 | TGCCTGAAAAGGCA (((((....))))) | 59.1 | -17.5
80 | TGGTCGAAAGACCA (((((....))))) | 66.8 | -19.1
81 | TGGTGGAAACACCA (((((....))))) | 52.4 | -22.2
82 | TGTCGGAAACGACA (((((....))))) | 60 | -16.3
83 | TTCAGGAAACTGAA (((((....))))) | 35.7 | -13.5
84 | TTGACGAAAGTCAA (((((....))))) | 54.1 | -21.4
85 | TTTGTGAAAACAAA (((((....))))) | 35.6 | -12.6

From the array DNA melting data of Ke et al. (doi:10.1101/2024.01.08.574731)
